The source of these data is ChEMBL document CHEMBL2163240, “Griseusins F and G, spiro-naphthoquinones from a tin mine tailings-derived alkalophilic Nocardiopsis species” (J Nat Prod, 2012).

≈ marks a conversion by molar mass, not a printed value.

Assay [1] relates to Staphylococcus aureus. The assay can be described thus: Antibacterial activity against Staphylococcus aureus ATCC 29213 after overnight incubation by agar well diffusion assay. The assay is classed as functional.
The nature of assay [2]: Cytotoxicity against human MDA-MB-435S cells after 24 to 72 hrs by MTT assay. It counts as functional, cell-based. The method in brief: (§1)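 Cells (from Kunming Medical University) seeded at 5 × 10^4 cells/mL, preincubated 24 h at 37 °C, then given graded concentrations of test chemical in DMSO; cisplatin as positive control. MTT staining after 24, 48 and 72 h, OD 492 nm versus negative control; IC50 = concentration giving 50% cell death, from concentration–viability plot.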

The subject of assay [3] is CFPAC-1. The assay can be described thus: Cytotoxicity against human CFPAC-1 cells after 24 to 72 hrs by MTT assay. The assay is classed as functional, cell-based. The method in brief: as §1
The test system of assay [4] is HCT-116. The assay can be described thus: Cytotoxicity against human HCT116 cells after 24 to 72 hrs by MTT assay. The assay is classed as functional, cell-based. The method in brief: as §1
The test system of assay [5] is ACHN. The assay can be described thus: Cytotoxicity against human ACHN cells after 24 to 72 hrs by MTT assay. It counts as functional, cell-based. In short, it runs like this:
as §1

Assay [6] relates to Micrococcus luteus. The assay can be described thus: Antibacterial activity against Micrococcus luteus after overnight incubation by agar well diffusion assay. It counts as functional.
Assay [7] has as its system Bacillus subtilis. Put plainly: Antibacterial activity against Bacillus subtilis after overnight incubation by agar well diffusion assay. It counts as functional.
Assay [8] deals with B16. The assay can be described thus: Cytotoxicity against mouse B16 cells after 24 to 72 hrs by MTT assay. The assay is classed as functional, cell-based. The method in brief:
as §1

Consider `CC(=O)C[C@]12C(=O)c3cccc(O)c3C(=O)[C@H]1[C@@]1(O[C@H](C)C[C@H](O)[C@H]1O)O[C@@H]1CC(=O)O[C@@H]12` [GRISEUSIN F], for which the MIC was 0.91 µg/mL (≈ 1.98 µM) in assay [1], 1.27 µg/mL (≈ 2.76 µM) in assay [6] and 1.65 µg/mL (≈ 3.58 µM) in assay [7]. For the same compound, the IC50 in assay [2] worked out at 820 nM; in assay [3] it was 640 nM; in assay [4], 700 nM; in assay [5], 550 nM; in assay [8], 430 nM.

On to `CC(=O)C[C@]12C(=O)c3cccc(O)c3C(=O)[C@H]1[C@@]1(O[C@H](C)CC(=O)[C@H]1O)O[C@@H]1CC(=O)O[C@@H]12` [GRISEUSIN G], for which the MIC in assay [1] was found to be 0.8 µg/mL (≈ 1.75 µM); in assay [6] it was 1.47 µg/mL (≈ 3.21 µM); in assay [7], 1.33 µg/mL (≈ 2.9 µM). Moreover, the IC50 in assay [2] was 690 nM; in assay [3], 420 nM; in assay [4] it was 580 nM; in assay [5], 460 nM; in assay [8], 370 nM.

Consider `O=C(O)c1cn(C2CC2)c2cc(N3CCNCC3)c(F)cc2c1=O` [CIPROFLOXACIN], for which the MIC in assay [1] was determined as 0.28 µg/mL (≈ 0.845 µM); in assay [6] it was 1.19 µg/mL (≈ 3.59 µM); in assay [7], 0.64 µg/mL (≈ 1.93 µM).
